Data on 7 molecules can be found in ChEMBL document CHEMBL1131456, “Synthesis, pharmacological characterization, and quantitative structure-activity relationship analyses of 3,7,9,9-tetraalkylbispidines: derivatives with specific bradycardic activity” (J Med Chem, 1998).

Series [1] in a line: Partition coefficient (logP). It is filed as physicochemical. The conditions noted are these: octanol/water; read-out: logP. In a few lines:
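Lipophilicity was measured by reversed-phase HPLC. Mobile phase was methanol/0.005 M phosphate buffer pH 4 (60/40) with 0.1% SDS and 0.1 M NaClO4, at 23.0 ± 0.5 °C, with UV detection at 205 nm.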

The species named for series [2] is Cavia porcellus. The experiment in a line: In vitro activity in guinea pig atria as the functional refractory period (FRP), which is the shortest interval between a double stimulus causing a double contraction. A digest of the protocol:
(§1)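 Isolated guinea pig atria in oxygenated buffer at 35 °C. Right atria beat spontaneously; left atria were paced at 2 Hz with 1 ms rectangular pulses and isometric contractions were recorded. Cumulative concentration–response curves were run with up to five concentrations. EC75/EC125 is the concentration giving a 25% decrease/increase from the predrug value, reported as the geometric mean of individual ECs.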

For series [3], the species on record is Cavia porcellus. In words: In vitro activity in guinea pig atria was measured as rate of spontaneously beating right atrium (SR) which reflects the activity of the sinus node. Type of series: functional. The conditions noted are these: Cardiac atrium. A digest of the protocol:
as §1

The species entered for series [4] is Cavia porcellus. The experiment in a line: Score point for the selectivity versus additional effect FRP. It is filed as functional.
The species named for series [5] is Cavia porcellus. In words: Score value indicates decrease of the sinus rate. Type of series: functional.
The species named for series [6] is Cavia porcellus. The experiment in a line: Score value indicates selectivity versus the decrease in force of contraction. Type of series: functional.
The species named for series [7] is Cavia porcellus. In words: Sum of the scores of decrease of the sinus rate and selectivity versus the decrease in force of contraction. Type of series: functional.
Series [8] concerns Rattus norvegicus. In words: In vivo activity in anesthetized rat was measured as the R alpha T-interval of the rat ECG which reflects the time from ventricular excitation to recovery. Type of series: functional, Cardiac ventricle. A digest of the protocol:
(§2)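 Male Wistar rats (280–360 g) under urethane (1.25 g/kg ip), intubated and breathing spontaneously. Femoral arterial pressure was recorded with needle-electrode ECG, analysed every 30 s. Compound was given by continuous femoral-vein infusion at 0.1 mL/min, with concentration raised tenfold every 10 min (3 doses). ED75/ED125 is the dose giving a 25% decrease/increase from the predrug value, reported as the geometric mean of individual EDs.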

Series [9] is filed under the species Rattus norvegicus. The experiment in a line: Score point for the selectivity versus additional effect R&T interval. It is filed as functional.
Series [10] is filed under the species Rattus norvegicus. In words: Score value indicates desire effect on heart rate. Type of series: functional.
The species named for series [11] is Rattus norvegicus. In words: Score value indicates selectivity against the undesired effect on diastolic blood pressure. Type of series: functional, Artery.
Series [12] can be described thus: Selectivity quotient (DAP125/HR75); # means very high (estimated). It is filed as functional. A digest of the protocol:
(§3)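 Male Wistar rats (280–360 g), urethane-anesthetized (1.25 g/kg ip), breathing spontaneously. Femoral artery pressure gave diastolic pressure; subcutaneous needle ECG gave heart rate and RαT interval (R onset to T apex), analyzed every 30 s. Femoral vein infusion at 0.1 mL/min, concentration raised tenfold every 10 min (3 doses). ED75/ED125 (25% change from predrug) were geometric means; quotients DAP125/HR75 and RαT125/HR75.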

The species named for series [13] is Cavia porcellus. The experiment in a line: Selectivity quotient (F75/SR75). Type of series: functional. In a few lines: (§4)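 Atrial selectivity quotients were calculated from the guinea pig atrial EC values as F75/SR75 and FRP125/SR75.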
The species entered for series [14] is Cavia porcellus. The experiment in a line: Selectivity quotient (FRP125/SR75). It is filed as functional. In a few lines:
as §4

Series [15] is filed under the species Cavia porcellus. In words: In vitro activity in guinea pig atria was measured as the peak force of contraction (F) of a stimulated left atrium. It is filed as functional. The conditions noted are these: Cardiac atrium. In a few lines:
as §1

The species entered for series [16] is Rattus norvegicus. The experiment in a line: Total score (SS).
For series [17], the species on record is Rattus norvegicus. The experiment in a line: Selectivity quotient (R&T125/HR75).
Series [18] can be described thus: Selectivity quotient (R&T125/HR75); # # means very low (estimated). Type of series: functional. In a few lines: as §3
The species entered for series [19] is Rattus norvegicus. In words: Selectivity quotient (DAP125/HR75).
In series [20] the test system is Rattus norvegicus. In words: In vivo activity in anesthetized rat was measured as heart rate which provides information on in vivo bradycardic activity. It is filed as functional. A digest of the protocol:
as §2

In series [21] the test system is Rattus norvegicus. The experiment in a line: In vivo activity in anesthetized rat was measured as the diastolic arterial pressure which provides information on the peripheral resistance of the cardiovascular system and selectivity regarding bradycardia. It is filed as functional, Artery. In a few lines: as §2
A short description of series [22]: Selectivity quotient (F75/SR75); # means very high (estimated). It is filed as functional. In a few lines: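 Isolated atria in oxygenated buffer at 35 °C. Spontaneously beating right atria gave sinus rate; left atria paced at 2 Hz with 1 ms rectangular pulses gave isometric force of contraction. Cumulative concentration-response curves used up to five concentrations. EC75 (25% decrease from predrug value) was taken as the geometric mean of individual values. Quotient is F75/SR75.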

The nature of series [23]: Selectivity quotient (FRP125/SR75); # # means very low (estimated). Type of series: functional.

Bounds are passed on as bounds.

What is called logP is a log measure of how a compound divides between an organic and an aqueous phase. Broadly, the EC75 is the concentration at which the effect reaches the 75% level. Read a high EC75 as weaker potency. `CCC1(C)C2CN(CC3CCCCC3)CC1CN(CC1CCCCC1)C2` (configuration not stated): the logP in [1] was found to be 6.65. In the series filed under Cavia porcellus [2], this molecule registered an EC125 of 0.68 µM. The EC75 in the series filed under Cavia porcellus [3] was determined as 6.2 µM; in the series listed under Cavia porcellus [15] it was 4.69 µM. For the same molecule, the Score in the series filed under Cavia porcellus [4] is 5; in the series listed under Cavia porcellus [5] it was 3; in the series filed under Cavia porcellus [6], -6; in the series listed under Cavia porcellus [7], -3; in the series listed under Rattus norvegicus [9], 3; in the series listed under Rattus norvegicus [10], 4. The molecule further had a Score in the series listed under Rattus norvegicus [11] of 0. This molecule had an ED125 in the series with Rattus norvegicus [8] of 5.5 µM/kg. Also, the Selectivity quotient result is on record as “#” in series [12], 0.76 in the series filed under Cavia porcellus [13], 0.11 in the series listed under Cavia porcellus [14] and 0.5 in the series listed under Rattus norvegicus [17]. Besides, the “total score (SS)” value in the series listed under Rattus norvegicus [16] turned out to be 4.
`CCCCCCN1CC2CN(CCCCCC)CC(C1)C2(CC)CCCC` (configuration not stated): in series [1], the logP amounted to 8.26. Moreover, in the series filed under Cavia porcellus [2], the EC125 is 1.27 µM. The EC75 in the series listed under Cavia porcellus [3] came out at 0.6 µM; in the series listed under Cavia porcellus [15], 1.39 µM. In addition, the Score in the series listed under Cavia porcellus [4] is reported as 2; in the series filed under Cavia porcellus [5], 6; in the series filed under Cavia porcellus [6], -4; in the series listed under Cavia porcellus [7] it was 2; in the series filed under Rattus norvegicus [9], 6; in the series listed under Rattus norvegicus [10], 0. The Score in the series listed under Rattus norvegicus [11] is recorded as -3. This molecule also yielded an ED125 with Rattus norvegicus [8] of 4 µM/kg. For the same molecule, the Selectivity quotient in the series listed under Cavia porcellus [13] was 2.32; in the series filed under Cavia porcellus [14] it was 2.12; in series [18], “very low”; in the series filed under Rattus norvegicus [19] it was 1. Also, in the series filed under Rattus norvegicus [16], the “total score (SS)” value is reported as -3.
In the case of `C1CCC2(C1)C1CN(CC3CC3)CC2CN(CC2CC2)C1` [TEDISAMIL], the logP in [1] is 4.19. Further, the EC125 in the series filed under Cavia porcellus [2] turned out to be 0.76 µM. In addition, the EC75 in the series filed under Cavia porcellus [3] turned out to be 1.3 µM; in the series filed under Cavia porcellus [15], 49 µM. The Score in the series listed under Cavia porcellus [4] is 3; in the series listed under Cavia porcellus [5] it was 5; in the series filed under Cavia porcellus [6], 0; in the series listed under Cavia porcellus [7] it was 5; in the series filed under Rattus norvegicus [9], 4; in the series filed under Rattus norvegicus [10], 5. The Score in the series filed under Rattus norvegicus [11] is listed as 0. Also, the ED125 with Rattus norvegicus [8] worked out at 2.5 µM/kg. This molecule also showed an ED75 in the series with Rattus norvegicus [20] of 5.3 µM/kg. Moreover, the Selectivity quotient result in [12] is “#”; in the series filed under Cavia porcellus [13], 37.6; in the series filed under Cavia porcellus [14] it was 0.56; in the series filed under Rattus norvegicus [17], 0.47. Also, the “total score (SS)” value in the series filed under Rattus norvegicus [16] is reported as 5.
Turning to `CCCN1CC2CN(CCC)CC(C1)C2(CC)CC`, in [1], the logP was determined as 3.85. The EC125 in the series listed under Cavia porcellus [2] is 1.52 µM. For the same molecule, the EC75 in the series listed under Cavia porcellus [3] was 3.53 µM. Further, the Score is recorded as 4 in the series filed under Cavia porcellus [4]; 3 in the series filed under Cavia porcellus [5]; 0 in the series filed under Cavia porcellus [6]; 3 in the series listed under Cavia porcellus [7]; 5 in the series listed under Rattus norvegicus [9]; 4 in the series filed under Rattus norvegicus [10]. Besides, the Score in the series filed under Rattus norvegicus [11] is recorded as -3. The figures for the ED125 in the series on Rattus norvegicus [8] and in the series on Rattus norvegicus [21] were 2.1 µM/kg and 10 µM/kg, respectively. In the series with Rattus norvegicus [20], the ED75 turned out to be 12 µM/kg. Further, the Selectivity quotient result in series [22] is “#”; in the series listed under Cavia porcellus [14], 0.43; in the series listed under Rattus norvegicus [19] it was 0.8; in the series listed under Rattus norvegicus [17], 0.18. Further, the “total score (SS)” value in the series filed under Rattus norvegicus [16] is 1.
With `CCCCN1CC2CN(CC(C)C)CC(C1)C2(C)C`, in series [1], the logP was determined as 3.7. In the series listed under Cavia porcellus [2], this molecule showed an EC125 of 0.82 µM. In the series filed under Cavia porcellus [3], this molecule came in with an EC75 of 3.07 µM. Moreover, the Score in the series filed under Cavia porcellus [4] came to 4; in the series filed under Cavia porcellus [5] it was 4; in the series listed under Cavia porcellus [6], 0; in the series listed under Cavia porcellus [7] it was 4; in the series listed under Rattus norvegicus [9] it was 5; in the series filed under Rattus norvegicus [10], 5. The Score in the series filed under Rattus norvegicus [11] was -1. Besides, the ED125 in the series on Rattus norvegicus [8] was 0.73 µM/kg; in the series with Rattus norvegicus [21], greater than 41 µM/kg. For the same molecule, in the series with Rattus norvegicus [20], the ED75 was determined as 5.7 µM/kg. The Selectivity quotient entry in series [22] is recorded as “#”; in the series listed under Cavia porcellus [14], 0.27; in the series listed under Rattus norvegicus [19], greater than 7; in the series listed under Rattus norvegicus [17] it was 0.13. Moreover, the “total score (SS)” value in the series listed under Rattus norvegicus [16] amounted to 4.
As to `CCCCCCN1CC2CC(CN(C)C2)C1`, in [1], the logP is 3.18. In the series filed under Cavia porcellus [2], the EC125 turned out to be 1.4 µM. For the same molecule, the Score was 6 in the series filed under Cavia porcellus [4]; 0 in the series listed under Cavia porcellus [5]; -5 in the series filed under Cavia porcellus [6]; -5 in the series listed under Cavia porcellus [7]; 5 in the series listed under Rattus norvegicus [9]; 1 in the series listed under Rattus norvegicus [10]. Further, the Score in the series listed under Rattus norvegicus [11] is -3. The same molecule yielded an ED125 in the series on Rattus norvegicus [8] of 8.4 µM/kg. Further, the ED75 in the series with Rattus norvegicus [20] was 46 µM/kg. The Selectivity quotient in the series filed under Cavia porcellus [13] is given as 1; in series [23], “very low”; in the series filed under Rattus norvegicus [19], 1; in the series listed under Rattus norvegicus [17], 0.18. Also, the EC75 in the series filed under Cavia porcellus [15] was 83.8 µM. Moreover, the “total score (SS)” value in the series filed under Rattus norvegicus [16] was -2.
With `CC(C)N1CC2CN(C(C)C)CC(C1)C2(C)C`, in series [1], the logP came to 2.48. In the series filed under Cavia porcellus [2], this molecule yielded an EC125 of 111 µM. For the same molecule, in the series filed under Cavia porcellus [3], the EC75 stood at 10.9 µM. In addition, the Score is recorded as 0 in the series listed under Cavia porcellus [4]; 2 in the series filed under Cavia porcellus [5]; -2 in the series listed under Cavia porcellus [6]; 0 in the series listed under Cavia porcellus [7]; 4 in the series filed under Rattus norvegicus [9]; 1 in the series filed under Rattus norvegicus [10]. For the same molecule, in the series filed under Rattus norvegicus [11], the Score is on record as -3. Further, the ED125 in the series on Rattus norvegicus [8] was 18 µM/kg. For the same molecule, the ED75 in the series on Rattus norvegicus [20] worked out at 52 µM/kg. Moreover, the Selectivity quotient result is “#” in series [22], 10.2 in the series listed under Cavia porcellus [14], 1 in the series filed under Rattus norvegicus [19] and 0.35 in the series filed under Rattus norvegicus [17]. Besides, in the series listed under Rattus norvegicus [16], the “total score (SS)” value was -2.
